Results on 15 compounds are retold here after ChEMBL document CHEMBL3091460, “Synthesis of combretastatin A-4 O-alkyl derivatives and evaluation of their cytotoxic, antiangiogenic and antitelomerase activity” (Bioorg Med Chem, 2013).

Series [1] is described as follows: Selectivity ratio of IC50 for HEK293 cells to IC50 for human MCF7 cells. It is filed as ADME, cell-based. Conditions: HEK293 cells versus MCF7 cells, read-out: Ratio IC50.
Series [2] can be described thus: Selectivity ratio of IC50 for HEK293 cells to IC50 for human HT-29 cells. The class given is ADME, cell-based. The settings on record: HEK293 cells versus HT-29 cells, read-out: Ratio IC50.
Another series deals with HEK293. In words: Cytotoxicity against HEK293 cells assessed as growth inhibition after 3 days by MTT assay. The settings on record: Homo sapiens, HEK293, 72 h. It is filed as cell-based. The gist of the method:
(§1)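 5 × 10³ cells per well (HT-29, MCF-7 or HEK-293) exposed for 3 days at 37 °C, 5% CO2, humidified. MTT (5 mg/ml in PBS) added for a further 4 h at 37 °C. Formazan dissolved in 0.04 N HCl/2-propanol and read at 550 nm. Run in triplicate. IC50 taken as the concentration giving 50% growth inhibition.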

A further series relates to MCF7. The experiment in a line: Cytotoxicity against human MCF7 cells assessed as growth inhibition after 3 days by MTT assay. It is filed as functional, cell-based. Conditions: MCF7, 72 h. In short, it runs like this: as §1
(Tetrazolium dyes change colour on reduction, which living cells bring about.)

Series [3] deals with HT-29. The experiment in a line: Cytotoxicity against human HT-29 cells assessed as growth inhibition after 3 days by MTT assay. It is filed as functional, cell-based. The settings on record: HT-29, 72 h. The gist of the method: as §1
Series [4] deals with HT-29. In words: Antiangiogenic activity in human HT-29 cells assessed as inhibition of VEGF production at < IC50 after 72 hrs by ELISA relative to control; values are per cent of control. Background: An ELISA detects its analyte on a solid surface through an enzyme-linked reagent.
Series [5] relates to HT-29. In words: Inhibition of c-myc mRNA expression in human HT-29 cells after 48 hrs by RT-PCR analysis relative to control. It is filed as functional. The gist of the method:
(§2)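 HT-29 cells grown to 70–80% confluence and serum-starved 24 h, then treated in DMSO for 48 h. Total RNA extracted, converted to cDNA and PCR-amplified with gene-specific primers. PCR cycles were VEGF 94 °C 30 s/58 °C 1 min/72 °C 1 min 50 s; hTERT 94 °C 1 min/57 °C 1 min/72 °C 1 min 30 s; c-Myc as VEGF. Agarose gel bands quantified by densitometry and normalized to β-actin. DMSO control set to 100%. At least three measurements per case, mean ± SEM, one-sample t-test.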

Series [6] deals with HT-29. In words: Inhibition of TERT mRNA expression in human HT-29 cells after 48 hrs by RT-PCR analysis relative to control. The class given is functional. In short, it runs like this: as §2
Series [7] deals with HT-29. In words: Antiangiogenic activity in human HT-29 cells assessed as inhibition of VEGF mRNA expression at < IC50 after 48 hrs by RT-PCR analysis relative to control; values are per cent of control.

Usually IC50 stands for the concentration that gives 50% inhibition.

On to `COc1ccc(/C=C/CCCOc2cc(/C=C\c3cc(OC)c(OC)c(OC)c3)ccc2OC)cc1`, for which the selectivity ratio in series [1] amounted to 5.5; in [2], 1.9. In addition, the half-maximal inhibitory concentration (IC50) in the series on HEK293 was 88 µM; in the series on MCF7 it was 16 µM; with HT-29 [3], 47 µM. The “level, % of control” value with HT-29 [4] is 50%.
In the case of `COc1ccc(/C=C\c2cc(OC)c(OC)c(OC)c2)cc1OCCC/C=C/c1ccc(Cl)cc1`, the selectivity ratio stood at 2.8 in [1] and 6.2 in [2]. The IC50 with HEK293 is 111 µM; with MCF7, 40 µM; in the series on HT-29 [3], 18 µM. Also, in the series with HT-29 [4], the “level, % of control” value turned out to be 60%.
With `COc1ccc(COc2cc(/C=C\c3cc(OC)c(OC)c(OC)c3)ccc2OC)cc1`, the selectivity ratio in series [1] amounted to 1.3; in series [2], 1.4. In addition, the figures for the IC50 in the series on HEK293, with MCF7 and with HT-29 [3] were 64 µM, 48 µM and 47 µM, respectively. In addition, the “level, % of control” value in the series on HT-29 [4] worked out at 57%.
Consider `COc1ccc(/C=C\c2cc(OC)c(OC)c(OC)c2)cc1OCCC/C=C/c1ccc(Br)cc1`, for which the “inhibition (INH)” value in the series with HT-29 [5] is given as 35%; with HT-29 [6], 39%. For the same compound, the results for the selectivity ratio in [1] and in [2] were 1.5 and 5, respectively. Also, the IC50 with HEK293 came to 55 µM; in the series on MCF7 it was 37 µM; with HT-29 [3], 11 µM. Besides, the “level, % of control” value in the series on HT-29 [4] came to 48%; in the series on HT-29 [7] it was 73%.
Consider `COc1cccc(/C=C/CCCOc2cc(/C=C\c3cc(OC)c(OC)c(OC)c3)ccc2OC)c1`, for which the “inhibition (INH)” value with HT-29 [5] is listed as 60%; with HT-29 [6] it was 63%. In addition, the selectivity ratio was 1 in series [1] and 1.6 in [2]. Moreover, the IC50 was determined as 39 µM with HEK293, 41 µM in the series with MCF7 and 25 µM in the series on HT-29 [3]. Further, the “level, % of control” value was found to be 38% in the series on HT-29 [4] and 97% in the series with HT-29 [7].
Take `COc1ccc(/C=C\c2cc(OC)c(OC)c(OC)c2)cc1OCCC/C=C/c1ccc(F)cc1`: the selectivity ratio in series [1] was found to be 7.2; in [2] it was 1.2. The IC50 in the series with HEK293 was 115 µM; with MCF7, 16 µM; in the series with HT-29 [3], 98 µM. Further, the “level, % of control” value with HT-29 [4] was 57%.
Consider `COc1ccc(/C=C\c2cc(OC)c(OC)c(OC)c2)cc1O` [COMBRETASTATIN A4], for which the “inhibition (INH)” value turned out to be 99% in the series on HT-29 [5] and 74% in the series on HT-29 [6]. Besides, the selectivity ratio in series [1] came out at 25; in series [2], 5.9. The IC50 in the series on HEK293 was determined as 25 µM; in the series with MCF7, 1 µM; in the series on HT-29 [3], 4.2 µM. Also, the “level, % of control” value is 47% in the series on HT-29 [4] and 91% in the series on HT-29 [7].
Consider `COCOc1ccc(/C=C/CCCOc2cc(/C=C\c3cc(OC)c(OC)c(OC)c3)ccc2OC)cc1`, for which the figures for the “inhibition (INH)” value in the series on HT-29 [5] and with HT-29 [6] were 58% and 60%, respectively. The selectivity ratio worked out at 0.6 in series [1] and 3.6 in series [2]. Further, the IC50 amounted to 25 µM in the series on HEK293, 42 µM in the series on MCF7 and 7 µM with HT-29 [3]. Further, the results for the “level, % of control” value in the series on HT-29 [4] and with HT-29 [7] were 51% and 66%, respectively.
As for `COCOc1cccc(/C=C/CCCOc2cc(/C=C\c3cc(OC)c(OC)c(OC)c3)ccc2OC)c1`, the “inhibition (INH)” value with HT-29 [5] is given as 72%; in the series on HT-29 [6], 79%. Further, the figures for the selectivity ratio in series [1] and in [2] were 3.7 and 0.5, respectively. In addition, the IC50 in the series with HEK293 was 30 µM; in the series on MCF7 it was 8 µM; in the series with HT-29 [3], 59 µM. Moreover, the “level, % of control” value came out at 51% with HT-29 [4] and 90% with HT-29 [7].
On to `COc1ccc(/C=C\c2cc(OC)c(OC)c(OC)c2)cc1OCc1ccccc1`, for which the selectivity ratio is 0.3 in [1] and 0.4 in series [2]. Further, the 50% inhibitory concentration (IC50) stood at 15 µM in the series on HEK293, 59 µM with MCF7 and 39 µM in the series with HT-29 [3]. In addition, the “level, % of control” value with HT-29 [4] was found to be 79%.
`COCOc1ccccc1/C=C/CCCOc1cc(/C=C\c2cc(OC)c(OC)c(OC)c2)ccc1OC`: the “inhibition (INH)” value in the series with HT-29 [5] is listed as 75%; in the series with HT-29 [6], 76%. Moreover, the selectivity ratio stood at 24.1 in series [1] and 11 in [2]. For the same compound, the IC50 in the series with HEK293 was 106 µM; in the series with MCF7, 4.4 µM; in the series with HT-29 [3], 9.6 µM. Besides, the “level, % of control” value in the series on HT-29 [4] came out at 42%; in the series on HT-29 [7], 80%.
For the compound `C/C=C/COc1cc(/C=C\c2cc(OC)c(OC)c(OC)c2)ccc1OC`, the “inhibition (INH)” value in the series with HT-29 [5] was 92%; with HT-29 [6], 96%. Besides, the results for the selectivity ratio in series [1] and in series [2] were 25 and 0.8, respectively. The IC50 was 135 µM in the series with HEK293, 5.4 µM in the series on MCF7 and 161 µM in the series on HT-29 [3]. Moreover, the “level, % of control” value in the series on HT-29 [4] is given as 44%; with HT-29 [7], 69%.
For `COc1ccccc1/C=C/CCCOc1cc(/C=C\c2cc(OC)c(OC)c(OC)c2)ccc1OC`, the selectivity ratio in [1] was > 19; in series [2], > 4.6. In addition, the IC50 with HEK293 was > 400 µM; in the series with MCF7, 21 µM; with HT-29 [3], 86 µM. The “level, % of control” value with HT-29 [4] is on record as 52%.
For the compound `C=CCOc1cc(/C=C\c2cc(OC)c(OC)c(OC)c2)ccc1OC`, the selectivity ratio in [1] was 3.6; in series [2], 1.5. Also, the values for the IC50 with HEK293, in the series with MCF7 and in the series with HT-29 [3] were 43.5 µM, 12 µM and 29 µM, respectively. The “level, % of control” value in the series with HT-29 [4] came out at 51%.
Turning to `COc1ccc(/C=C\c2cc(OC)c(OC)c(OC)c2)cc1OCc1ccc(Br)cc1`, the selectivity ratio in [1] was determined as 1.6; in series [2], 0.4. The half-maximal inhibitory concentration (IC50) with HEK293 was 45 µM; in the series with MCF7 it was 29 µM; in the series on HT-29 [3], 108 µM. For the same compound, in the series on HT-29 [4], the “level, % of control” value came to 99%.
